Data reported in ChEMBL document CHEMBL3091455, “Dimethylaminopyridine derivatives of lupane triterpenoids cause mitochondrial disruption and induce the permeability transition” (Bioorg Med Chem, 2013).
Active and inactive are the calls of the source. No cut-off for these calls is given here.

How the values were obtained:
Rattus norvegicus [1] = species: Rattus norvegicus; assay: Effect on electron transport protein complex 2 in Wistar-Han rat liver mitochondria using succinate as substrate assessed as mitochondrial transmembrane electric potential at 6 ug/mg relative to control
Rattus norvegicus [2] = species: Rattus norvegicus; assay: Effect on electron transport protein complex 1 in Wistar-Han rat liver mitochondria using glutamate/malate as substrate assessed as ADP-induced depolarization at 3 ug/mg relative to control
Rattus norvegicus [3] = species: Rattus norvegicus; assay: Effect on electron transport protein complex 2 in Wistar-Han rat liver mitochondria using succinate as substrate assessed as ADP-induced depolarization at 6 ug/mg relative to control
Rattus norvegicus [4] = species: Rattus norvegicus; assay: Effect on electron transport protein complex 2 in Wistar-Han rat liver mitochondria using succinate as substrate assessed as phosphorylative lag phase at 3 ug/mg relative to control
How it was run: (§1)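 Membrane potential recorded by TPP⁺ electrode, 1 mg rat liver mitochondria, 30 °C, pH 7.2 sucrose/KCl medium with 3 μM TPP⁺. Compound (3 or 6 µg/mg protein) given 1 min before glutamate/malate (5/2.5 mM) or succinate (5 mM) + 3 µM rotenone. Lag phase follows the ADP pulse (125 nmol/mg protein).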

Rattus norvegicus [5] = species: Rattus norvegicus; assay: Effect on electron transport protein complex 1 in Wistar-Han rat liver mitochondria using glutamate/malate as substrate assessed as ADP-induced depolarization at 6 ug/mg relative to control
Hs-578T = assay: Induction of mitochondrial depolarization in human estrogen-insensitive Hs578T cells at 1 ug/ml after 48 hrs by MitoTracker Red staining; format: functional, cell-based
How it was run: (§2)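 Cells grown in DMEM with 10% FBS at 37 °C, 5% CO₂, seeded on coverslips, attached 24 h. Then 1 µg/ml compound for 48 h. MitoTracker Red CMXRos 7.3 nM added for the final 30 min. Cells fixed in cold methanol at −20 °C overnight and imaged by epifluorescence with a 63× objective. Three independent experiments.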

BJ = assay: Induction of mitochondrial depolarization in human BJ cells at 1 ug/ml after 48 hrs by MitoTracker Red staining; format: cell-based
How it was run: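 BJ normal human fibroblasts grown as monolayers in DMEM with 10% FBS, 37 °C, 5% CO2. Seeded on glass coverslips, attached 24 h, then exposed to compound (1 µg/ml) for 48 h. MitoTracker Red CMXRos (7.3 nM) added 30 min before end at 37 °C in dark. Methanol-fixed at -20 °C overnight, imaged by epifluorescence (63× objective). Three independent experiments.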

Rattus norvegicus [6] = species: Rattus norvegicus; assay: Inhibition of electron transport protein complex 1/2 in Wistar-Han rat liver mitochondria using glutamate/malate and succinate as substrate assessed as increase of state 3 and 4 mitochondrial oxygen consumption at 3 to 6 ug/mg
How it was run: (§3)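 Compound (3 or 6 µg/mg protein) preincubated 1 min, then 10 mM glutamate/5 mM malate or 5 mM succinate + 3 µM rotenone. ADP 187.5 nmol/mg protein; oligomycin 1 µg; FCCP 1 µM. RCR = state 3/state 4; ADP/O per Chance and Williams. Expressed as % control, means ± SEM, three preparations.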

Rattus norvegicus [7] = species: Rattus norvegicus; assay: Effect on electron transport protein complex 2 in Wistar-Han rat liver mitochondria using succinate as substrate assessed as ADP-induced depolarization at 3 ug/mg relative to control
MCF7 = assay: Induction of mitochondrial depolarization in human estrogen-sensitive MCF7 cells at 1 ug/ml after 48 hrs by MitoTracker Red staining; format: functional, cell-based; how it was run: as §2
Rattus norvegicus [8] = species: Rattus norvegicus; assay: Effect on electron transport protein complex 1 in Wistar-Han rat liver mitochondria using glutamate/malate as substrate assessed as phosphorylative lag phase at 6 ug/mg relative to control; how it was run: as §1
Rattus norvegicus [9] = species: Rattus norvegicus; assay: Effect on electron transport protein complex 1 in Wistar-Han rat liver mitochondria using glutamate/malate as substrate assessed as mitochondrial transmembrane electric potential at 6 ug/mg relative to control
Rattus norvegicus [10] = species: Rattus norvegicus; assay: Effect on electron transport protein complex 1 in Wistar-Han rat liver mitochondria using glutamate/malate as substrate assessed as phosphorylative lag phase at 3 ug/mg relative to control; how it was run: as §1
Rattus norvegicus [11] = species: Rattus norvegicus; assay: Effect on electron transport protein complex 2 in Wistar-Han rat liver mitochondria using succinate as substrate assessed as mitochondrial transmembrane electric potential at 3 ug/mg relative to control
Rattus norvegicus [12] = species: Rattus norvegicus; assay: Inhibition of electron transport protein complex 1/2 in Wistar-Han rat liver mitochondria using glutamate/malate and succinate as substrate assessed as decrease of respiratory control ratio at 6 ug/mg; how it was run: as §3
Rattus norvegicus [13] = species: Rattus norvegicus; assay: Effect on electron transport protein complex 1 in Wistar-Han rat liver mitochondria using glutamate/malate as substrate assessed as mitochondrial transmembrane electric potential at 3 ug/mg relative to control
Rattus norvegicus [14] = species: Rattus norvegicus; assay: Effect on electron transport protein complex 2 in Wistar-Han rat liver mitochondria using succinate as substrate assessed as phosphorylative lag phase at 6 ug/mg relative to control; how it was run: as §1
Rattus norvegicus [15] = species: Rattus norvegicus; assay: Effect on calcium-induced mitochondrial swelling in Wistar-Han rat liver mitochondria assessed as mitochondrial transmembrane electric potential after 2 mins; format: functional
How it was run: (§4)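 TPP⁺ electrode, 30 °C, 1 mg rat liver mitochondria in 1 ml 200 mM sucrose, 10 mM Tris-MOPS pH 7.2, 10 µM EGTA, 1 mM KH₂PO₄, 3 µM rotenone, 3 µM TPP⁺. Compound incubated with mitochondria 2 min (legend), then 5 mM succinate. Calcium 30–60 nmol pulses, depending on preparation. Controls: 1 µM cyclosporin A pre-incubated; FCCP.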

Rattus norvegicus [16] = species: Rattus norvegicus; assay: Inhibition of electron transport protein complex 1/2 in Wistar-Han rat liver mitochondria using glutamate/malate and succinate as substrate assessed as increase of passive flux of protons through mitochondrial inner membrane at 3 to 6 ug/mg
Rattus norvegicus [17] = species: Rattus norvegicus; assay: Inhibition of electron transport protein complex 1/2 in Wistar-Han rat liver mitochondria using glutamate/malate and succinate as substrate assessed as decrease of FCCP-induced respiration at 3 to 6 ug/mg; how it was run: as §3
Rattus norvegicus [18] = species: Rattus norvegicus; assay: Increase of calcium-induced mitochondrial permeability transition in Wistar-Han rat liver mitochondria assessed as mitochondrial transmembrane electric potential after 2 mins; format: functional; how it was run: as §4
Rattus norvegicus [19] = species: Rattus norvegicus; assay: Inhibition of electron transport protein complex 1/2 in Wistar-Han rat liver mitochondria using glutamate/malate and succinate as substrate assessed as decrease of ADP/O ratio at 3 to 6 ug/mg; how it was run: as §3

| Activity (Rattus norvegicus [1]) [mV] | Activity (Rattus norvegicus [3]) [%] | Activity (Rattus norvegicus [4]) [%] | Activity (Rattus norvegicus [7]) [%] | Activity (Rattus norvegicus [11]) [mV] | Activity (Rattus norvegicus [14]) [%] | Compound | Activity (Rattus norvegicus [2]) [%] | Activity (Rattus norvegicus [5]) [%] | Activity (Hs-578T) | Activity (BJ) | inhibition (Rattus norvegicus [6]) | Activity (MCF7) | Activity (Rattus norvegicus [8]) [%] | Activity (Rattus norvegicus [9]) [mV] | Activity (Rattus norvegicus [10]) [%] | inhibition (Rattus norvegicus [12]) | Activity (Rattus norvegicus [13]) [mV] | Activity (Rattus norvegicus [15]) | Activity (Rattus norvegicus [18]) | further results |
| --- | --- | --- | --- | --- | --- | --- | --- | --- | --- | --- | --- | --- | --- | --- | --- | --- | --- | --- | --- | --- |
| 228 | 13.8 | 40.3 | 22.4 | 228 | 57 | C=C(C[n+]1ccc(N(C)C)cc1)[C@@H]1CC[C@]2(C(=O)O)CC[C@]3(C)[C@H](CC[C@@H]4[C@@]5(C)CC[C@H](O)C(C)(C)[C@@H]5CC[C@]43C)[C@@H]12.[Br-] | 19.5 | 13.5 | inactive | Non-toxic | inactive | inactive | 63.3 | 229 | 51 | Active | 229 | – | – | – |
| 228 | 27.8 | 36 | 30.3 | 232 | 45.5 | C=C(C[n+]1ccc(N(C)C)cc1)[C@@H]1CC[C@]2(COC(=O)C[n+]3ccc(N(C)C)cc3)CC[C@]3(C)[C@H](CC[C@@H]4[C@@]5(C)CC[C@H](OC(=O)C[n+]6ccc(N(C)C)cc6)C(C)(C)[C@@H]5CC[C@]43C)[C@@H]12.[Br-].[Br-].[Br-] | 18.5 | 14.6 | Active | Toxic | inactive | Active | 46.5 | 226 | 42.8 | Active | 225 | inactive | Active | – |
| 224 | 27.8 | 39 | 28.5 | 226 | 42 | C=C(C)[C@@H]1CC[C@]2(COC(=O)C[n+]3ccc(N(C)C)cc3)CC[C@]3(C)[C@H](CC[C@@H]4[C@@]5(C)CC[C@H](O)C(C)(C)[C@@H]5CC[C@]43C)[C@@H]12 | 22.5 | 22.6 | – | – | Active | – | 31 | 225 | 28.8 | – | 225 | inactive | Active | inhibition (Rattus norvegicus [19]): Active |

The remaining lines, values behind:

| Compound | Activity (Rattus norvegicus [1]) [mV] | Activity (Rattus norvegicus [3]) [%] | Activity (Rattus norvegicus [4]) [%] | Activity (Rattus norvegicus [7]) [%] | Activity (Rattus norvegicus [11]) [mV] | Activity (Rattus norvegicus [14]) [%] | Activity (Rattus norvegicus [2]) [%] | Activity (Rattus norvegicus [5]) [%] | Activity (Hs-578T) | Activity (BJ) | inhibition (Rattus norvegicus [6]) | Activity (MCF7) | Activity (Rattus norvegicus [8]) [%] | Activity (Rattus norvegicus [9]) [mV] | Activity (Rattus norvegicus [10]) [%] | inhibition (Rattus norvegicus [12]) | Activity (Rattus norvegicus [13]) [mV] | Activity (Rattus norvegicus [15]) | Activity (Rattus norvegicus [18]) | further results |
| --- | --- | --- | --- | --- | --- | --- | --- | --- | --- | --- | --- | --- | --- | --- | --- | --- | --- | --- | --- | --- |
| C=C(C)[C@@H]1CC[C@]2(COC(=O)C[n+]3ccc(N(C)C)cc3)CC[C@]3(C)[C@H](CC[C@@H]4[C@@]5(C)CC[C@H](OC(=O)C[n+]6ccc(N(C)C)cc6)C(C)(C)[C@@H]5CC[C@]43C)[C@@H]12.[Br-].[Br-] | 229 | 27.7 | 38.3 | 30.6 | 232 | 40 | 23.4 | 20.3 | Active | Toxic | – | Active | 46 | 225 | 36.8 | – | 225 | inactive | Active | inhibition (Rattus norvegicus [16]): Active; inhibition (Rattus norvegicus [17]): Active |
| C=C(C)[C@@H]1CC[C@]2(CO)CC[C@]3(C)[C@H](CC[C@@H]4[C@@]5(C)CC[C@H](OC(=O)C[n+]6ccc(N(C)C)cc6)C(C)(C)[C@@H]5CC[C@]43C)[C@@H]12.[Cl-] | 228 | 29.9 | 38 | 36.2 | 232 | 53 | 26.5 | 23.5 | Active | Toxic | inactive | Active | 45 | 222 | 27.8 | – | 222 | inactive | Active | – |
